In ChEMBL document CHEMBL1629641, “An important site in PBP2x of penicillin-resistant clinical isolates of Streptococcus pneumoniae: mutational analysis of Thr338” (2009):
Converted amounts (≈) assume the structure as drawn.

Legend:
Conditions in all cases: R6, 48 h
Streptococcus pneumoniae [1] = assay: Antimicrobial activity against Streptococcus pneumoniae R6 harboring PBP2x T338A mutant gene after 48 hrs by agar dilution method; type: functional
Procedure, shortened: (§1)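 Agar dilution on blood agar plates (D-agar with 3% defibrinated sheep blood), natural atmosphere, inoculated with cells from exponentially growing cultures in C-medium with 0.2% yeast extract grown at 37°C without aeration; narrow range of antibiotic concentrations to detect subtle susceptibility differences; MIC read after 48 h at 37°C.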

Streptococcus pneumoniae [2] = assay: Antimicrobial activity against Streptococcus pneumoniae R6 harboring PBP2x2349 and PBP1a2349 mutant gene after 48 hrs by agar dilution method; type: functional; procedure, shortened: as §1
Streptococcus pneumoniae [3] = assay: Antimicrobial activity against Streptococcus pneumoniae R6 harboring PBP2x T338G mutant gene after 48 hrs by agar dilution method; type: functional; procedure, shortened: as §1
Streptococcus pneumoniae [4] = assay: Antimicrobial activity against Streptococcus pneumoniae R6 harboring PBP2x T338P mutant gene, disruption at PBP1a and aad9 disruption in CiaR gene after 48 hrs by agar dilution method; type: functional; procedure, shortened: as §1
Streptococcus pneumoniae [5] = assay: Antimicrobial activity against Streptococcus pneumoniae R6 harboring PBP2x T338A mutant gene, disruption at PBP1a and aad9 disruption in CiaR gene after 48 hrs by agar dilution method; type: functional; procedure, shortened: as §1
Streptococcus pneumoniae [6] = assay: Antimicrobial activity against Streptococcus pneumoniae R6 harboring wild type PBP2x, disruption in PBP1a and aad9 disruption in CiaR gene after 48 hrs by agar dilution method; type: functional; procedure, shortened: as §1
Streptococcus pneumoniae [7] = assay: Antimicrobial activity against Streptococcus pneumoniae R6 harboring PBP2x T338P mutant gene after 48 hrs by agar dilution method; type: functional; procedure, shortened: as §1
Streptococcus pneumoniae [8] = assay: Antimicrobial activity against Streptococcus pneumoniae R6 harboring PBP2x T338G mutant gene, disruption at PBP1a and aad9 disruption in CiaR gene after 48 hrs by agar dilution method; type: functional; procedure, shortened: as §1
Streptococcus pneumoniae [9] = assay: Antimicrobial activity against streptomycin- resistant Streptococcus pneumoniae R6 harboring PBP2x2349 mutant gene and Janus disruption at PBP1a after 48 hrs by agar dilution method; type: functional; procedure, shortened: as §1
Streptococcus pneumoniae [10] = assay: Antimicrobial activity against Streptococcus pneumoniae R6 harboring PBP2x2349 mutant gene after 48 hrs by agar dilution method; type: functional; procedure, shortened: as §1
Streptococcus pneumoniae [11] = assay: Antimicrobial activity against Streptococcus pneumoniae R6 after 48 hrs by agar dilution method; type: functional; procedure, shortened: as §1
Streptococcus pneumoniae [12] = assay: Antimicrobial activity against streptomycin-resistant Streptococcus pneumoniae R6 harboring PBP2x T338G and PBP1a2349 mutant gene after 48 hrs by agar dilution method; type: functional; procedure, shortened: as §1
Streptococcus pneumoniae [13] = assay: Antimicrobial activity against streptomycin-resistant Streptococcus pneumoniae R6 harboring PBP2x T338G mutant gene and Janus disruption at PBP1a after 48 hrs by agar dilution method; type: functional; procedure, shortened: as §1
Streptococcus pneumoniae [14] = assay: Antimicrobial activity against Streptococcus pneumoniae R6 harboring PBP2x T338G mutant gene, disruption at PBP1a and aad9 disruption in CiaR gene after 48 hrs by agar dilution method

SMILES | MIC (Streptococcus pneumoniae [1]) [µg/mL] | MIC (Streptococcus pneumoniae [2]) [µg/mL] | MIC (Streptococcus pneumoniae [3]) [µg/mL] | MIC (Streptococcus pneumoniae [4]) [µg/mL] | MIC (Streptococcus pneumoniae [5]) [µg/mL] | MIC (Streptococcus pneumoniae [6]) [µg/mL] | MIC (Streptococcus pneumoniae [7]) [µg/mL] | MIC (Streptococcus pneumoniae [8]) [µg/mL] | MIC (Streptococcus pneumoniae [9]) [µg/mL] | MIC (Streptococcus pneumoniae [10]) [µg/mL] | MIC (Streptococcus pneumoniae [11]) [µg/mL] | MIC (Streptococcus pneumoniae [12]) [µg/mL] | MIC (Streptococcus pneumoniae [13]) [µg/mL] | MIC (Streptococcus pneumoniae [14]) [µg/mL]
CO/N=C(\C(=O)N[C@@H]1C(=O)N2C(C(=O)O)=C(COC(C)=O)CS[C@H]12)c1csc(N)n1 [CEFOTAXIME] | 0.035 (≈ 0.0768 µM) | 1 (≈ 2.2 µM) | 0.045 (≈ 0.0988 µM) | 0.045 (≈ 0.0988 µM) | 0.045 (≈ 0.0988 µM) | 0.025 (≈ 0.0549 µM) | 0.04 (≈ 0.0878 µM) | 0.055 (≈ 0.121 µM) | 0.2 (≈ 0.439 µM) | 0.3 (≈ 0.659 µM) | 0.02 (≈ 0.0439 µM) | 0.03 (≈ 0.0659 µM) | 0.03 (≈ 0.0659 µM) | 
Cc1onc(-c2ccccc2)c1C(=O)N[C@@H]1C(=O)N2[C@@H]1SC(C)(C)[C@@H]2C(=O)O [OXACILLIN] | 0.18 (≈ 0.448 µM) | 0.85 (≈ 2.12 µM) | 0.25 (≈ 0.623 µM) | 0.24 (≈ 0.598 µM) | 0.2 (≈ 0.498 µM) | 0.08 (≈ 0.199 µM) | 0.23 (≈ 0.573 µM) | 0.25 (≈ 0.623 µM) | 0.95 (≈ 2.37 µM) | 1 (≈ 2.49 µM) | 0.08 (≈ 0.199 µM) | 0.16 (≈ 0.399 µM) | 0.21 (≈ 0.523 µM) | 
CC1(C)S[C@@H]2[C@H](NC(=O)Cc3ccccc3)C(=O)N2[C@H]1C(=O)O [PENICILLIN G] | 0.03 (≈ 0.0897 µM) | 0.035 (≈ 0.105 µM) | 0.03 (≈ 0.0897 µM) |  | 0.04 (≈ 0.12 µM) | 0.02 (≈ 0.0598 µM) | 0.03 (≈ 0.0897 µM) | 0.025 (≈ 0.0748 µM) | 0.04 (≈ 0.12 µM) | 0.04 (≈ 0.12 µM) | 0.02 (≈ 0.0598 µM) | 0.02 (≈ 0.0598 µM) | 0.02 (≈ 0.0598 µM) | 0.025 (≈ 0.0748 µM)
CCN1CCN(C(=O)N[C@@H](C(=O)N[C@@H]2C(=O)N3[C@@H]2SC(C)(C)[C@@H]3C(=O)O)c2ccccc2)C(=O)C1=O [PIPERACILLIN] | 0.09 (≈ 0.174 µM) | 0.11 (≈ 0.213 µM) | 0.1 (≈ 0.193 µM) | 0.06 (≈ 0.116 µM) | 0.11 (≈ 0.213 µM) | 0.06 (≈ 0.116 µM) | 0.06 (≈ 0.116 µM) | 0.08 (≈ 0.155 µM) | 0.12 (≈ 0.232 µM) | 0.12 (≈ 0.232 µM) | 0.04 (≈ 0.0773 µM) | 0.06 (≈ 0.116 µM) | 0.09 (≈ 0.174 µM) | 
